Laboratory results reported in ChEMBL document CHEMBL4373630, “Rapid kill assessment of an N-arylated NH125 analogue against drug-resistant microorganisms” (Medchemcomm, 2019).
The source made the active and inactive calls. No cut-off for these calls is given here.

Key:
Staphylococcus aureus [1] = experiment: Bactericidal activity against methicillin-resistant Staphylococcus aureus ATCC BAA 1707 assessed as as reduction in bacterial load by measuring reduction in colony forming units at 50 uM preincubated for 3 min followed by subculturing and further incubated for over night by time-kill kinetic assay; type: functional
In short: (§1)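 Overnight culture diluted 1:1000 into LB containing compound at the set concentration or DMSO vehicle alone, then shaken at 250 rpm at 37 °C. At 1, 3, 5 and 10 min, aliquots were serially diluted and plated on LB 1.5% agar and incubated overnight at 37 °C. CFU/mL were taken from plates with 30–300 colonies and compared with vehicle control. Three replicates came from separate colonies.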

Staphylococcus aureus [2] = experiment: Bactericidal activity against methicillin-resistant Staphylococcus aureus ATCC BAA 1707 at 50 uM after 5 to 10 mins by time-kill kinetic assay relative to control; type: functional; in short: as §1
HEK293 = experiment: Cytotoxicity against human HEK293 cells assessed as reduction in viability at 25 uM after 48 hrs by MTT assay relative to control; type: cell-based; details: hek293, 48 h
In short: (§2)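 HEK 293 cells, 10^4 per well, in DMEM with 10% FBS and penicillin/streptomycin, were left overnight at 37 °C under 5% CO2. MTT was added for 3 h and dissolved in DMSO, then OD570 was read. Six replicates per treatment; percent kill = (1 – test OD570/untreated OD570) × 100%; CC50 taken as the half-maximal toxic concentration.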

Staphylococcus aureus [3] = experiment: Antibacterial activity against methicillin-resistant Staphylococcus aureus ATCC BAA 1707 assessed as as reduction in bacterial load by measuring reduction in colony forming units at 50 uM treated with 111 days old solution of test compound for 10 mins followed by subculturing and further incubated for over night by time-kill kinetic assay; type: functional, organism-based
In short: (§3)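 Compound was prepared at 50 μM in LB and stored on the shelf for 18 days or 111 days. Exponentially growing MRSA 1707 (overnight culture diluted 1:1000 in LB) was exposed to the stored solution for 10 min at 37 °C with 250 rpm shaking. Aliquots were serially diluted, plated on LB agar and incubated overnight at 37 °C. CFU/mL were compared with vehicle control.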

Staphylococcus aureus [4] = experiment: Bactericidal activity against methicillin-resistant Staphylococcus aureus ATCC BAA 1707 assessed as as reduction in bacterial load by measuring reduction in colony forming units at 50 uM preincubated for 1 min followed by subculturing and further incubated for over night by time-kill kinetic assay; type: functional; in short: as §1
Staphylococcus aureus [5] = experiment: Bactericidal activity against methicillin-resistant Staphylococcus aureus ATCC BAA 1707 at 50 uM after 1 min by time-kill kinetic assay relative to control; type: functional; in short: as §1
Staphylococcus aureus [6] = experiment: Antibacterial activity against methicillin-resistant Staphylococcus aureus ATCC BAA 1707 at 50 uM treated with 18 days old solution of test compound for 10 mins relative to control; type: functional; in short: as §3
Staphylococcus aureus [7] = experiment: Antibacterial activity against methicillin-resistant Staphylococcus aureus ATCC BAA 1707 assessed as as reduction in bacterial load by measuring reduction in colony forming units at 50 uM treated with 18 days old solution of test compound for 10 mins followed by subculturing and further incubated for over night by time-kill kinetic assay; type: functional; in short: as §3
Staphylococcus aureus [8] = experiment: Bactericidal activity against methicillin-resistant Staphylococcus aureus ATCC BAA 1707 at 50 uM after 3 mins by time-kill kinetic assay relative to control; type: functional; in short: as §1
Staphylococcus aureus [9] = experiment: Bactericidal activity against methicillin-resistant Staphylococcus aureus ATCC BAA 1707 assessed as as reduction in bacterial load by measuring reduction in colony forming units at 50 uM preincubated for 5 to 10 min followed by subculturing and further incubated for over night by time-kill kinetic assay; type: functional; in short: as §1
Staphylococcus aureus [10] = experiment: Antibacterial activity against methicillin-resistant Staphylococcus aureus ATCC BAA 1707 at 50 uM treated with 111 days old solution of test compound for 10 mins relative to control; type: functional; in short: as §3
[11] = Cytotoxicity against human HEK293 cells after 48 hrs by MTT assay; type: cell-based; in short: as §2
Staphylococcus aureus [12] = experiment: Bactericidal activity against methicillin-resistant Staphylococcus aureus ATCC BAA 1707 assessed as as reduction in bacterial load by measuring reduction in colony forming units at 20 uM preincubated for 5 min followed by subculturing and further incubated for over night by time-kill kinetic assay; type: functional; in short: as §1
[13] = system: Staphylococcus epidermidis; experiment: Antibacterial activity against methicillin-resistant Staphylococcus epidermidis ATCC 35984 after 16 to 18 hrs by CLSI protocol based broth microdilution assay; type: functional
Staphylococcus aureus [14] = experiment: Antibacterial activity against methicillin-resistant Staphylococcus aureus ATCC BAA 1707 after 16 to 18 hrs by CLSI protocol based broth microdilution assay; type: functional
[15] = system: Staphylococcus epidermidis; experiment: Bactericidal activity against methicillin-resistant Staphylococcus epidermidis ATCC 35984 assessed as as reduction in bacterial load by measuring reduction in colony forming units at 50 uM preincubated for 5 to 10 min followed by subculturing and further incubated for over night by time-kill kinetic assay; type: functional; in short: as §1
Staphylococcus aureus [16] = experiment: Bactericidal activity against methicillin-resistant Staphylococcus aureus ATCC BAA 1707 assessed as as reduction in bacterial load by measuring reduction in colony forming units at 20 uM preincubated for 10min followed by subculturing and further incubated for over night by time-kill kinetic assay; type: functional; in short: as §1
Acinetobacter baumannii [17] = experiment: Antibacterial activity against multidrug-resistant Acinetobacter baumannii ATCC 1794 after 16 to 18 hrs by CLSI protocol based broth microdilution assay; type: functional
Acinetobacter baumannii [18] = experiment: Bactericidal activity against multidrug-resistant Acinetobacter baumannii ATCC 1794 assessed as as reduction in bacterial load by measuring reduction in colony forming units at 50 uM preincubated for 10 min followed by subculturing and further incubated for over night by time-kill kinetic assay; type: functional; in short: as §1
Staphylococcus aureus [19] = experiment: Bactericidal activity against methicillin-resistant Staphylococcus aureus ATCC BAA 1707 assessed as as reduction in bacterial load by measuring reduction in colony forming units at 5 uM preincubated for 5 min followed by subculturing and further incubated for over night by time-kill kinetic assay; type: functional; in short: as §1
Staphylococcus aureus [20] = experiment: Bactericidal activity against methicillin-resistant Staphylococcus aureus ATCC BAA 1707 at 20 uM after 5 mins by time-kill kinetic assay relative to control; type: functional; in short: as §1
Klebsiella pneumoniae = experiment: Antibacterial activity against Klebsiella pneumoniae ATCC 13883 after 16 to 18 hrs by CLSI protocol based broth microdilution assay; type: functional
Cryptococcus neoformans [21] = experiment: Fungicidal activity against Cryptococcus neoformans ATCC 66031 assessed as as reduction in bacterial load by measuring reduction in colony forming units at 50 uM preincubated for 5 to 10 min followed by subculturing and further incubated for 1 or 2 days by time-kill kinetic assay; type: functional
In short: (§4)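 C. neoformans ATCC 66031 was streaked on YPD agar for two days at 37 °C, and single colonies were grown overnight in YPD at 37 °C, 250 rpm. Overnight cultures were diluted in fresh YPD with compound in DMSO at 50 μM final, or DMSO alone, and kept at 37 °C, 250 rpm. Aliquots were diluted and plated on YPD agar, and colonies counted after 1–2 days at 37 °C. Triplicate; CFU per mL.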

Staphylococcus aureus [22] = experiment: Bactericidal activity against methicillin-resistant Staphylococcus aureus ATCC BAA 1707 at 20 uM after 10 mins by time-kill kinetic assay relative to control; type: functional; in short: as §1
Enterococcus faecium [23] = experiment: Bactericidal activity vancomycin-resistant Enterococcus faecium ATCC 700221 assessed as as reduction in bacterial load by measuring reduction in colony forming units at 50 uM preincubated for 5 to 10 min followed by subculturing and further incubated for over night by time-kill kinetic assay; type: functional; in short: as §1
[24] = system: Staphylococcus epidermidis; experiment: Bactericidal activity against methicillin-resistant Staphylococcus epidermidis ATCC 35984 at 50 uM after 5 to 10 mins by time-kill kinetic assay relative to control; type: functional; in short: as §1
Escherichia coli = experiment: Antibacterial activity against Escherichia coli clinical isolate UAEC-1 after 16 to 18 hrs by CLSI protocol based broth microdilution assay; type: functional
Enterococcus faecium [25] = experiment: Antibacterial activity against vancomycin-resistant Enterococcus faecium ATCC 700221 after 16 to 18 hrs by CLSI protocol based broth microdilution assay; type: functional
Staphylococcus aureus [26] = experiment: Bactericidal activity against methicillin-resistant Staphylococcus aureus ATCC BAA 1707 assessed as as reduction in bacterial load by measuring reduction in colony forming units at 5 uM preincubated for 10 min followed by subculturing and further incubated for over night by time-kill kinetic assay; type: functional; in short: as §1
Cryptococcus neoformans [27] = experiment: Fungicidal activity against Cryptococcus neoformans ATCC 66031 at 50 uM after 5 to 10 mins by time-kill kinetic assay relative to control; type: functional; in short: as §4
Enterococcus faecium [28] = experiment: Bactericidal activity vancomycin-resistant Enterococcus faecium ATCC 700221 at 50 uM after 5 to 10 mins by time-kill kinetic assay relative to control; type: functional; in short: as §1
Acinetobacter baumannii [29] = experiment: Bactericidal activity against multidrug-resistant Acinetobacter baumannii ATCC 1794 assessed as as reduction in bacterial load by measuring reduction in colony forming units at 50 uM preincubated for 5 min followed by subculturing and further incubated for over night by time-kill kinetic assay; type: functional; in short: as §1
Staphylococcus aureus [30] = experiment: Bactericidal activity against methicillin-resistant Staphylococcus aureus ATCC BAA 1707 at 5 uM after 10 mins by time-kill kinetic assay relative to control; type: functional; in short: as §1
Acinetobacter baumannii [31] = experiment: Bactericidal activity against multidrug-resistant Acinetobacter baumannii ATCC 1794 at 50 uM after 5 mins by time-kill kinetic assay relative to control; type: functional; in short: as §1
Acinetobacter baumannii [32] = experiment: Bactericidal activity against multidrug-resistant Acinetobacter baumannii ATCC 1794 at 50 uM after 10 mins by time-kill kinetic assay relative to control; type: functional; in short: as §1

## CCCCCCCCCCCCCCCC[N+](C)(C)Cc1ccccc1.[Cl-] [CETALKONIUM CHLORIDE]
Staphylococcus aureus [1]
  Activity: 4 log10CFU/ml
Staphylococcus aureus [2]
  Activity: 100%
HEK293
  Activity: 100%
Staphylococcus aureus [3]
  Activity: Active
Staphylococcus aureus [4]
  Activity: 4 log10CFU/ml
Staphylococcus aureus [5]
  Activity: 99.99%
Staphylococcus aureus [6]
  Activity: >99%
Staphylococcus aureus [7]
  Activity: >3 log10CFU/ml
Staphylococcus aureus [8]
  Activity: 99.99%
Staphylococcus aureus [9]
  Activity: >6 log10CFU/ml
Staphylococcus aureus [10]
  Activity: >99%
[11]
  CC50 at 48 h: 6840 nM

## CCCCCCCCCCCCCCCCn1cc[n+](-c2ccccc2)c1C
Staphylococcus aureus [1]
  Activity: 4 log10CFU/ml
Staphylococcus aureus [12]
  Activity: 3 log10CFU/ml
[13]
  MIC: 1.17 µM
Staphylococcus aureus [14]
  MIC: 1.56 µM
Staphylococcus aureus [2]
  Activity: 100%
[15]
  Activity: 6 log10CFU/ml
Staphylococcus aureus [16]
  Activity: 4 log10CFU/ml
Acinetobacter baumannii [17]
  MIC: 12.5 µM
Acinetobacter baumannii [18]
  Activity: >6 log10CFU/ml
HEK293
  Activity: 100%
Staphylococcus aureus [3]
  Activity: Active
Staphylococcus aureus [19]
  Activity: <1 log10CFU/ml
Staphylococcus aureus [4]
  Activity: 4 log10CFU/ml
Staphylococcus aureus [20]
  Activity: 99.9%
Klebsiella pneumoniae
  MIC: 6.25 µM
Staphylococcus aureus [5]
  Activity: 99.99%
Cryptococcus neoformans [21]
  Activity: 7 log10CFU/ml
Staphylococcus aureus [22]
  Activity: 99.99%
Enterococcus faecium [23]
  Activity: 6 log10CFU/ml
[24]
  Activity: 99.9999%
Escherichia coli
  MIC: 6.25 µM
Enterococcus faecium [25]
  MIC: 3.13 µM
Staphylococcus aureus [26]
  Activity: 1 log10CFU/ml
Cryptococcus neoformans [27]
  Activity: 100%
Enterococcus faecium [28]
  Activity: 99.9999%
Staphylococcus aureus [6]
  Activity: >99%
Acinetobacter baumannii [29]
  Activity: 3 log10CFU/ml
Staphylococcus aureus [7]
  Activity: >3 log10CFU/ml
Staphylococcus aureus [8]
  Activity: 99.99%
Staphylococcus aureus [9]
  Activity: >6 log10CFU/ml
Staphylococcus aureus [10]
  Activity: >99%
Staphylococcus aureus [30]
  Activity: 90%
Acinetobacter baumannii [31]
  Activity: 99.9%
[11]
  CC50 at 48 h: < 1560 nM
Acinetobacter baumannii [32]
  Activity: >99.9999%

## CCCCCCCCCCCCCCCC[n+]1ccn(Cc2ccccc2)c1C.[I-]
HEK293
  Activity: 100%
[11]
  CC50 at 48 h: 2410 nM
